Measurements from ChEMBL document CHEMBL4145615, “Indolyl Azaspiroketal Mannich Bases Are Potent Antimycobacterial Agents with Selective Membrane Permeabilizing Effects and in Vivo Activity” (J Med Chem, 2018).
Converted amounts (≈) assume the structure as drawn. The source made the active and inactive calls. The rule behind the calls is not given here.

What was measured:
[1] = system: Mycobacterium tuberculosis variant bovis BCG; assay: Antimycobacterial activity against Mycobacterium bovis BCG ATCC 35734 after 5 days by broth dilution method; assay type: functional; conditions: ATCC 35734, 120 h
[2] = system: Mycobacterium tuberculosis variant bovis BCG; assay: Bactericidal activity against Mycobacterium bovis BCG ATCC 35734 assessed as 1000 fold reduction in CFU after 5 days; assay type: functional; conditions: ATCC 35734, 120 h, read-out: MBC99.9
Summary of the method: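 BCG ran 5 days at 37°C, 110 rpm; H37Rv ran 7 days at 37°C, 80 rpm. CFU counted on 7H10 agar. MBC99.9 is the 1000-fold CFU reduction versus inoculum at time zero. Average of 2 or more determinations.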

[3] = system: Mycobacterium tuberculosis variant bovis BCG; assay: Antimycobacterial activity against Mycobacterium bovis BCG ATCC 35734 after 5 days in absence of glycerol by broth dilution method; assay type: functional; conditions: ATCC 35734, 120 h
[4] = system: Mycobacterium tuberculosis variant bovis BCG; assay: Antimycobacterial activity against Mycobacterium bovis BCG ATCC 35734 after 5 days in presence of 10% FBS by broth dilution method; assay type: functional; conditions: ATCC 35734, 120 h
[5] = system: Mycobacterium tuberculosis variant bovis BCG; assay: Bactericidal activity against Mycobacterium bovis BCG ATCC 35734 at 4 times MIC90 measured at 48 hrs by time kill assay relative to control; assay type: functional, organism-based
Summary of the method: (§1)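 Samples taken at 6, 12, 24 and 48 h, diluted and plated on 7H10 agar for CFU. Three independent biological replicates.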

[6] = system: Mycobacterium tuberculosis variant bovis BCG; assay: Bactericidal activity against Mycobacterium bovis BCG ATCC 35734 at 4 times MIC90 measured up to 48 hrs by time kill assay relative to control; assay type: functional; summary of the method: as §1
[7] = system: Cell membrane; assay: Disruption of cell membrane potential in Mycobacterium bovis BCG ATCC 35734 at 0.08 uM after 20 mins to 5 days by DiOC2 dye-based fluorescence assay; conditions: Mycobacterium tuberculosis variant bovis BCG
Summary of the method: (§2)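 Controls were rifampicin 0.08 μM (negative) and CCCP 100 μM (positive). Membrane potential tracked by DiOC2 red/green fluorescence ratio over minutes–hours and days 1–5, versus drug-free cultures. 2–3 independent biological replicates.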

[8] = system: Cell membrane; assay: Disruption of cell membrane potential in Mycobacterium bovis BCG ATCC 35734 at 100 uM after 20 mins to 5 days by DiOC2 dye-based fluorescence assay; conditions: Mycobacterium tuberculosis variant bovis BCG; summary of the method: as §2
[9] = system: Cell membrane; assay: Disruption of cell membrane potential in Mycobacterium bovis BCG ATCC 35734 at 4 times MIC90 after 4 hrs by DiOC2 dye-based fluorescence assay; conditions: Mycobacterium tuberculosis variant bovis BCG; summary of the method: as §2
[10] = system: Cell membrane; assay: Disruption of cell membrane potential in Mycobacterium bovis BCG ATCC 35734 at 4 times MIC90 after 3 days by DiOC2 dye-based fluorescence assay; conditions: Mycobacterium tuberculosis variant bovis BCG; summary of the method: as §2
[11] = system: Cell membrane; assay: Induction of cell membrane permeabilization in Mycobacterium bovis BCG ATCC 35734 at 4 times MIC90 after 12 hrs by SYTO9/propidium iodide staining-based fluorescence assay; conditions: Mycobacterium tuberculosis variant bovis BCG
Summary of the method: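 At each time point cells were washed into 0.9% NaCl at OD600 = 0.5 and stained with SYTO 9 and PI for 15 min at 37°C in the dark. Green (488/530 nm) and red (488/630 nm) fluorescence read. G/R ratio scaled between drug-free (0%) and 5% SDS (100%). Three biological replicates.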

| Structure (SMILES) | MIC50 [1] [µM] | MIC90 [1] [µM] | MBC [2] [µM] | MIC50 [3] [µM] | MIC50 [4] [µM] | further results |
| --- | --- | --- | --- | --- | --- | --- |
| CCCCCCCCn1cc(CN2CCC3(CC2)OCCO3)c2ccc(OC)cc21 | 2 (≈ 0.829 µg/mL) | 4 (≈ 1.66 µg/mL) | 3 to 6 (≈ 1.24 to 2.49 µg/mL) | 1.6 (≈ 0.663 µg/mL) | 1.1 | Activity [5]: inactive |
| CCCCCCCCn1cc(CN2CCC3(CC2)OCCCO3)c2ccc(OC)cc21 | 0.3 (≈ 0.129 µg/mL) | 0.8 (≈ 0.343 µg/mL) | 0.8 to 1.6 (≈ 0.343 to 0.686 µg/mL) | 0.35 (≈ 0.15 µg/mL) | 0.33 | fold change (FC) [6]: >100 |
| CO[C@H]1/C=C/O[C@@]2(C)Oc3c(C)c(O)c4c(O)c(c(/C=N/N5CCN(C)CC5)c(O)c4c3C2=O)NC(=O)/C(C)=C\C=C\[C@H](C)[C@H](O)[C@@H](C)[C@@H](O)[C@@H](C)[C@H](OC(C)=O)[C@@H]1C | – | – | – | – | – | Activity [7]: inactive |
| CCCCCCCCn1cc(CN2CCC3(CC2)SCCCS3)c2ccc(OC)cc21 | 0.4 (≈ 0.184 µg/mL) | 0.8 (≈ 0.369 µg/mL) | 0.8 to 1.6 (≈ 0.369 to 0.737 µg/mL) | 0.43 (≈ 0.198 µg/mL) | 0.48 | – |
| CCCCCCCCn1cc(CN2CCC3(CC2)SCCS3)c2ccc(OC)cc21 | 0.5 (≈ 0.223 µg/mL) | 0.8 (≈ 0.357 µg/mL) | 0.8 to 1.6 (≈ 0.357 to 0.715 µg/mL) | 0.27 (≈ 0.121 µg/mL) | 0.28 | – |
| N#CC(C#N)=NNc1cccc(Cl)c1 | – | – | – | – | – | Activity [8]: Active |
| CCCCCCCCn1cc(CN2CCC3(CC2)OCCS3)c2ccc(OC)cc21 | 0.6 (≈ 0.258 µg/mL) | 0.8 (≈ 0.345 µg/mL) | 0.8 to 1.6 (≈ 0.345 to 0.689 µg/mL) | 0.37 (≈ 0.159 µg/mL) | 0.32 | – |
| NNC(=O)c1ccncc1 [ISONIAZID] | – | – | – | – | – | fold change (FC) [6]: >100 |
| CCCCCCCCn1cc(CN2CCCCCC2)c2c(F)cccc21 | – | – | – | – | – | Activity [9]: inactive; Activity [10]: Active |
| CCCCCCCCn1ccc2cc(OCCCN3CCC4(CC3)OCCCO4)ccc21 | 14 (≈ 6.2 µg/mL) | 31 (≈ 13.7 µg/mL) | – | – | – | – |
| COc1ccc2c(CN3CCC4(CC3)OCCO4)cn(CCCOc3ccccc3)c2c1 | 3 (≈ 1.31 µg/mL) | 10 (≈ 4.37 µg/mL) | – | – | – | – |
| CCCCCCCCn1cc(CN2CCCCC2)c2ccc(C#N)cc21 | 2 (≈ 0.703 µg/mL) | 6 (≈ 2.11 µg/mL) | – | – | – | – |
| CCCCCCCCn1cc(CN2CCC3(CC2)OCCCS3)c2ccc(OC)cc21 | 0.4 (≈ 0.178 µg/mL) | 0.8 (≈ 0.356 µg/mL) | 0.4 to 1.6 (≈ 0.178 to 0.711 µg/mL) | 0.41 (≈ 0.182 µg/mL) | 0.6 | Activity [11]: Active; fold change (FC) [6]: >100 |
| CCCCCCCCn1cc(CN2CCC3(CC2)CNC(=O)O3)c2ccc(OC)cc21 | 22 (≈ 9.41 µg/mL) | 43 (≈ 18.4 µg/mL) | – | – | – | – |
| CCCCCCCCn1cc(CN2CCC(S(N)(=O)=O)CC2)c2ccc(OC)cc21 | 8 (≈ 3.49 µg/mL) | 22 (≈ 9.58 µg/mL) | – | – | – | – |
| CCCCCCCCn1cc(CNCC2CCC3CC3C2)c2ccc(OC)cc21 (stereo not drawn) | 1.6 (≈ 0.635 µg/mL) | 2.3 (≈ 0.912 µg/mL) | – | – | – | – |
| COc1ccc2c(CN3CCC4(CC3)OCCO4)cn(CCCOCc3ccccc3)c2c1 | 16 (≈ 7.21 µg/mL) | 40 (≈ 18 µg/mL) | – | – | – | – |
